A selection: hits, their analogues and other compounds. The true share with any hit is near 4.9%.
STAT3 act – STAT3 signaling activation | U3A cells, IL-6 STAT3-luciferase reporter, luminescence; 100% = signal with IL-6 EC80 alone | activation (% of control), % at 5.6 µM | 0.91% of 190,000 active | AID 871;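 active means activation above the screen-wide mean of compound activation plus 3 SD, cut at about 130% in these data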;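 further: 0% = background luminescence of wells with medium and substrate only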
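Test system: human U3A cells carrying STAT3-luciferase construct; control set: IL-6-only wells as 100% reference; timing: compound pre-incubation 1 h before IL-6, then 6 h stimulation at 37 °C; also added: IL-6 stimulus at 33 ng/mL final; evaluation: % activation versus median of IL-6-stimulated wells; detection: reporter luminescence signal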
FLuc act counter – affects firefly luciferase, flagging false hits in luciferase stimulation screens. 200,000 tested, under 10 active. activation factor at 10 µM. ATPlite luciferase biochemical, luminescence, 10 min; 0 = ATP-free wells, 1 = DMSO control. P08659. AID 1027;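 active means luciferase activation factor, scaled between plate controls, of at least 2 with compound at 10 µM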
Target sequence (P08659 whole entry, looked up): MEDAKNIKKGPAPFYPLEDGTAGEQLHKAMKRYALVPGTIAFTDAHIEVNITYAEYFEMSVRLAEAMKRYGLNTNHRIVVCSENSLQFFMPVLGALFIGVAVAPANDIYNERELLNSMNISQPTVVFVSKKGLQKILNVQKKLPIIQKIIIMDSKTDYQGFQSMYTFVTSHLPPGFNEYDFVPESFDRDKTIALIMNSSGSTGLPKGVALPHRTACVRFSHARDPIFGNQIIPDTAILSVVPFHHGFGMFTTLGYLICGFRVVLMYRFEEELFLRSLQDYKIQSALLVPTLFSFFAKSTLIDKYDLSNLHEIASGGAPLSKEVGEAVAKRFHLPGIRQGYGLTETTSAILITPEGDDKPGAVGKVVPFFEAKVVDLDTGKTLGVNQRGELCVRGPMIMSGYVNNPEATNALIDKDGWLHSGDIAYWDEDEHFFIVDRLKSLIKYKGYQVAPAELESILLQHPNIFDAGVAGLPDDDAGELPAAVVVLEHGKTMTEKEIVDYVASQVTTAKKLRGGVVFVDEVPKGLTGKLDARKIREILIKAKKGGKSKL
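Material: Luciferase/luciferin reagent mix | Doses: Test compounds dosed from 2 mM stocks in 100% DMSO | Timing: 10 min incubation after luciferase reagent addition, room temperature | Measured by: Luminescence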
STAT3 blocker – inhibitors of IL-6 induced STAT3 signaling; U3A cells, IL-6 STAT3-luciferase reporter, luminescence; host cell line lacks STAT1; inhibition, % at 5.5 µM; 0.89% of 190,000 active;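 active means inhibition above the mean inhibition across all screened compounds plus 3 SD, cut at about 44% in these data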;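 further: 0% = DMSO only wells and 100% = 100 µM nifuroxazide control wells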
FLuc inhib CS – counter-screen for luciferase assay inhibitors: firefly luciferase inhibition | P08659 | ATPLite firefly luciferase biochemical luminescence, 10 min | inhibition, % at 10 µM | 1.5% of 200,000 active | AID 1006;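 active means inhibition above about 50% when tested at 10 µM, limit read from the data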
STAT1 activator – increases IFN-gamma driven STAT1 reporter signal | NIH 3T3 STAT1-luciferase reporter, luminescence; 100% = IFN-gamma alone, no compound | activation (% of control), % at 5.5 µM | 2.6% of 200,000 active | AID 932;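 active means activation above the screen-wide mean activation plus 3 SD, cut at about 130% in these data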;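 further: raw ratio to IFN-gamma control signal so 100% means no change and 0% no light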
STAT1 blocker – inhibitors of IFN-gamma induced STAT1 signaling. NIH 3T3 STAT1-luciferase reporter, luminescence. inhibition, % at 5.5 µM. 0.35% of 200,000 active. AID 920;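 active means inhibition above a set limit, the mean inhibition across all tested compounds plus 3 SD, cut at about 34% in these data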;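 further: 0% = IFN-gamma with DMSO and 100% = IFN-gamma with 300 µM nifuroxazide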
* hit, by the source's call; · = no result shown.

SMILES	STAT3 act	FLuc act counter	STAT3 blocker	FLuc inhib CS	STAT1 activator	STAT1 blocker
Cc1oc(-c2ccccc2)cc1C(=O)Nc1ccccc1	93.5	1	5.0	-2.4	100.5	-0.5
O=S(=O)(c1ccccc1)c1cnc(-c2ccccc2)nc1N1CCCCC1	110.7	1	-7.7	-0.4	144.9*	-52.8
COc1ccc(CN(C)Cc2ccccc2)c(OC)c1OC	91.8	1.1	13.2	-6.4	95.6	5.0
O=C(Oc1ccc(Br)cc1C(=O)/C=C/c1ccccc1F)c1ccco1	140.3*	·	-39.2	·	100.9	-1.0
Cc1[nH]nc2c1C1(CCN(C(=O)c3ccccc3)CC1)C(C#N)=C(N)O2	98.6	1.1	7.4	-6.0	99.5	0.5
O=C(COC(=O)CC1CCCC1)Nc1cc2c(cc1Cl)C(=O)c1ccccc1C2=O	125.0	1	-28.5	0.6	129.0*	-36.9
O=C(CCc1nnc(-c2ccsc2)o1)N1CCc2c(Cl)cccc2C1	96.2	1	10.0	-4.2	129.2*	-31.3
CS(=O)(=O)N(CC(=O)Nc1cccc([N+](=O)[O-])c1)c1cccc(F)c1	100.8	1.1	5.2	-7.3	103.1	-3.0
COc1ccc2nc(-c3ccc(N)cc3)[nH]c2c1	65.8	0.4	42.5	64.8*	98.3	1.8
O=C(CS(=O)(=O)c1ccccc1)Nc1nc2ccccc2s1	133.3*	1	-30.7	0.7	108.2	-8.4
O=C(NCCc1ccccc1)c1cc(-c2ccco2)on1	103.1	0.9	-3.9	5.6	131.9*	-34.6
Clc1ccc2nncn2n1	113.8	1	-10.8	-2.0	97.9	3.9
COc1ccc2c(c1)Cc1sc(NC(=O)c3ccccc3)nc1-2	89.3	1	12.9	0.7	133.6*	-40.4
Cc1ccc(S(=O)(=O)N2CCOCC2)cc1NC(=O)COC(=O)CNC(=O)c1ccc(Oc2ccccc2)cc1	112.9	0.3	-12.5	73.0*	100.0	0.0
O=C(NNC(=O)c1cccs1)c1ccc([N+](=O)[O-])cc1	98.7	0.9	6.5	14.5	112.1	-10.9
COc1cc2c(cc1NC(=O)C(C)N1CCN(S(=O)(=O)c3ccc(C)c(C)c3)CC1)oc1ccccc12 (stereo not drawn)	102.4	1.1	-2.6	-9.3	99.2	0.9
Cc1ccc(NC(=O)Nc2ccc3c(c2)nc(C)n3C)cc1	74.8	0.3	37.0	74.2*	132.5*	-36.7
CSc1nc2ccc(NC(=O)C3CCCO3)cc2s1 (stereo not drawn)	95.7	0.8	7.6	18.2	131.8*	-34.2
CC(NC(=O)c1ccc(C(F)(F)F)cc1)C(c1ccccc1)N1CCOCC1 (stereo not drawn)	104.1	1.1	-0.9	-8.0	97.4	2.5
COc1ccc(NC(=O)c2c(Cl)nc3ccccn23)cc1	91.9	0.9	15.9	10.9	133.9*	-38.2
CCOC(=O)c1nnn(CC(=O)NC(=O)Nc2ccc(F)cc2)c1C(=O)OCC	95.9	1	9.7	-2.0	90.7	7.3
COc1cc(/C=C/C(=O)Nc2ccc(N3CCCCC3)c(S(=O)(=O)Nc3ccccc3Cl)c2)cc(OC)c1OC	100.2	1	-2.9	-3.5	111.4	-12.8
O=C(NC1CCS(=O)(=O)C1)c1cc(-c2ccccc2)nc2ccccc12 (stereo not drawn)	102.4	1	-0.4	0.0	96.9	2.7
CCOC(=O)Cn1c(C)c(C#N)c2ccccc21	105.5	1.1	-0.4	-7.6	95.2	5.2
O=C(Nc1nc(-c2ccc(Cl)cc2)cs1)C1CCCO1 (stereo not drawn)	92.5	1	16.0	0.9	130.8*	-33.4
SMILES	STAT3 act	FLuc act counter	STAT3 blocker	FLuc inhib CS	STAT1 activator	STAT1 blocker
CC(C)(C)NC(=O)CSc1nc(-c2ccc(F)cc2)cs1	93.5	0.4	11.4	55.1*	141.2*	-47.2
Fc1cccc2sc(Nc3nnc(-c4ccccc4)o3)nc12	106.6	0.2	-0.4	77.2*	112.5	-13.6
C/C(=N\NC(=O)C(N)=O)c1ccc(NC(=O)c2cccs2)cc1	91.0	1	14.7	3.6	137.2*	-40.4
O=C(CSc1ccc2ccccc2n1)c1ccc2c(c1)OCO2	105.2	1.1	-5.0	-5.0	134.1*	-48.1
CCOc1cc(/C=N/NC(=O)Nc2ccccc2)ccc1O	110.0	0.6	-9.2	35.7	126.7	-31.1
Cc1ccnc(NC(=O)/C=C/c2cccs2)c1	74.8	0.1	28.8	92.0*	136.8*	-40.3
CCOc1ccc(-c2cc(N3C(=O)Nc4ccccc4N3O)on2)cc1	89.9	0.2	16.2	75.6*	87.5	13.5
CC(C)N=C1NN=C(c2ccc(Cl)c(Cl)c2)CS1	74.3	0.4	36.9	63.6*	135.5*	-40.9
COc1cccc2cc(C(=O)c3ccccc3)oc12	86.2	0.6	24.6	42.2	137.0*	-42.6
c1ccc(COc2ccc(OCCCN3CCCC3)cc2)cc1	64.9	0.4	42.9	58.5*	103.6	-4.1
O=[N+]([O-])c1cccc(-c2ccc(SCc3ccccn3)nn2)c1	100.3	0.9	10.1	10.9	135.2*	-40.7
Cc1cc(NCCCN2CCOCC2)n2ncc(-c3ccccc3)c2n1	116.5	0.8	-17.5	15.2	146.6*	-51.5
Cc1ccccc1OCCCn1c(=O)sc2ccccc21	91.5	0.8	13.6	17.0	130.6*	-33.4
O=C(CSc1ccccc1)NCCCc1ccccc1	99.0	1.1	4.8	-6.2	101.1	-3.1
O=C(N/N=C/c1ccccc1F)NC1CCCCC1	103.9	1	-1.3	4.7	130.5*	-33.9
CCOC(=O)N(NC(=O)C(O)(CC(C)C)CC(C)C)c1ccccc1	97.1	1	2.0	-1.4	90.0	10.8
COc1cc(/C=N/N(C)c2ccccc2)cc(Cl)c1O	97.1	1	10.1	3.2	97.3	3.0
CCn1cc(S(=O)(=O)N2CCN(Cc3cccc(Cl)c3)CC2)cn1	97.8	1	11.5	0.1	90.4	10.6
COc1ccccc1C(C)NC(=O)CCOc1cccc(C)c1 (stereo not drawn)	105.2	1	-0.9	3.5	101.1	0.5
Cc1ccc(NC(=S)Nc2ccc(F)cc2)c(C)c1	97.2	1	7.3	0.0	87.0	13.6
N#C/C(=C\N1CCOCC1)c1ccccc1	103.8	1	-3.0	-1.5	91.3	9.4
Cc1ccc(C(=O)N/C(=C\c2cccs2)C(=O)NCCCn2ccnc2)cc1	100.6	1.1	2.9	-5.8	102.2	-2.5
O=C(O)c1ccc(N2CCCCS2(=O)=O)cc1	103.4	1.1	2.0	-8.4	94.4	5.9
CC(=O)c1ccc(NC(=O)Nc2ccc3c(c2)nc(C)n3C)cc1	90.6	0.9	14.2	8.4	128.2	-32.9

Compound activity from PubChem BioAssay.
